The source made the active and inactive calls.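 The calls were made as follows, unless noted: active = potentiation averaged over duplicate wells exceeding buffer-only control mean by more than 3 SD; inactive = the rest.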
Columns and labels:
[1] = thallium flux activation in parental CHO cells, counter-screen for KCNQ1 potentiator project (AID 493006;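 active = duplicate-averaged activation above buffer control mean plus 5 SD of those controls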); details: parental CHO-K1 cells, FluxOR thallium flux, at 10 µM; hits give high values
In short: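 Test system: parental CHO-K1 cells, FluxOR dye-loaded / Probe or stimulus: potassium plus thallium depolarizing stimulus, 5x stock 12.5 mM K2SO4, Tl2SO4 / Timing: overnight 37 °C plating, 90 min dye, 20 min dark compound / Measured by: kinetic thallium-flux fluorescence / Read-out: max-minus-min fluorescence over baseline, percent of buffer-to-R-L3 span / Benchmarks: buffer and R-L3 controls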

[2] = target: Potassium voltage-gated channel subfamily KQT member 1 (Homo sapiens) (UniProt P51787); assay: KCNQ1 potassium channel potentiators, confirmation, FluxOR thallium flux, CHO cells, duplicates (AID 493007); details: KCNQ1 cell line, FluxOR thallium flux fluorescence, at 10 µM; hits give high values, % of reference activator effect, buffer zero;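 as to outcome: cells depolarized by a potassium plus thallium sulfate stimulus after compound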;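 as to potentiation: 0% = buffer-only wells and 100% = R-L3 activator control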
In short: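 Assay system: CHO cells carrying KCNQ1 | Controls: Buffer and R-L3 controls | Schedule: FluxOR dye loading 90 min, compound exposure 20 min, room temperature | Read-out: Baseline-normalized fluorescence change, percent of buffer-to-R-L3 range | Replicates: Each compound tested in duplicate | Technique: Kinetic thallium influx fluorescence with FluxOR dye, 10 s baseline, 110 s post-stimulus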

[3] = target: Potassium voltage-gated channel subfamily KQT member 2 (Rattus norvegicus) (UniProt O88943); assay: rat KCNQ2 channel potentiation, selectivity assay for KCNQ1 potentiator project, KCNQ2-CHO-K1 cells (AID 493009;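 active = mean duplicate potentiation above the buffer control mean plus 5 SD of buffer wells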;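 also: assay conditions were tuned for KCNQ1 rather than KCNQ2 modulators; signal is max minus min fluorescence divided by baseline after thallium stimulus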); details: FluxOR thallium flux fluorescence, at 10 µM; hits give high values, scaled: buffer 0, activator control 100
[4] = target: Potassium voltage-gated channel subfamily KQT member 1 (Homo sapiens) (UniProt P51787); assay: KCNQ1 channel current potentiators, confirmation, orthogonal assay for KCNQ1 potentiator project, IonWorks patch clamp, KCNQ1-CHO cells (AID 493184;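 active = current rise at least 3 SD above the untreated control mean in each of two repeat wells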); details: automated patch clamp current, at 10 µM; hits give high values
In short: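 Material: KCNQ1-expressing CHO cells; doses: 10 µM final, single point; probe or stimulus: voltage step from -90 mV holding to +40 mV, 2,000 ms; signal: automated voltage clamp, amphotericin B perforated patch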

Sequence of Potassium voltage-gated channel subfamily KQT member 2 (Rattus norvegicus) (O88943 whole entry, looked up): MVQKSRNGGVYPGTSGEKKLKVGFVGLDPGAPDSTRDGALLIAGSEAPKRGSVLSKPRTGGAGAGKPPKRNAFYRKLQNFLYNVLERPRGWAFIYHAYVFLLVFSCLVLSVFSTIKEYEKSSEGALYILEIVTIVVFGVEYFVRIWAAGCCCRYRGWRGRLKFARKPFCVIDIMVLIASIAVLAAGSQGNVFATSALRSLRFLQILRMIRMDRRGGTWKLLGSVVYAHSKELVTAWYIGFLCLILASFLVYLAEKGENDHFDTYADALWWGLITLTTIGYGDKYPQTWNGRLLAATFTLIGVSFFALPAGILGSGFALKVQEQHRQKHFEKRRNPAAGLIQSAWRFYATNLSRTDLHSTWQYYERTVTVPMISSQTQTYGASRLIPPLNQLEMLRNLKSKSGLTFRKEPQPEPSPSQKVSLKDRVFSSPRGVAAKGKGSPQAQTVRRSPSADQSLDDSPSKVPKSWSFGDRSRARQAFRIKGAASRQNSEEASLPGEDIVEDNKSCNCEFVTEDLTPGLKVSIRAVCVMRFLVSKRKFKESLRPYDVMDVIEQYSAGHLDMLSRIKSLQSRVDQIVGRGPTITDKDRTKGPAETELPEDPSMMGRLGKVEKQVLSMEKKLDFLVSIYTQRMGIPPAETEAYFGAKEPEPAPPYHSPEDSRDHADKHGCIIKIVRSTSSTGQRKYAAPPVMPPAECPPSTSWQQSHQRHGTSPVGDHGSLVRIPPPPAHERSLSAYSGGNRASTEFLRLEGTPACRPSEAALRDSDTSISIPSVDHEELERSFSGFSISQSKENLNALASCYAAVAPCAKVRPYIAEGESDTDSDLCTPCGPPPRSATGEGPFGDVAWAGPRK
Sequence of Potassium voltage-gated channel subfamily KQT member 1 (Homo sapiens) (P51787 whole entry, looked up): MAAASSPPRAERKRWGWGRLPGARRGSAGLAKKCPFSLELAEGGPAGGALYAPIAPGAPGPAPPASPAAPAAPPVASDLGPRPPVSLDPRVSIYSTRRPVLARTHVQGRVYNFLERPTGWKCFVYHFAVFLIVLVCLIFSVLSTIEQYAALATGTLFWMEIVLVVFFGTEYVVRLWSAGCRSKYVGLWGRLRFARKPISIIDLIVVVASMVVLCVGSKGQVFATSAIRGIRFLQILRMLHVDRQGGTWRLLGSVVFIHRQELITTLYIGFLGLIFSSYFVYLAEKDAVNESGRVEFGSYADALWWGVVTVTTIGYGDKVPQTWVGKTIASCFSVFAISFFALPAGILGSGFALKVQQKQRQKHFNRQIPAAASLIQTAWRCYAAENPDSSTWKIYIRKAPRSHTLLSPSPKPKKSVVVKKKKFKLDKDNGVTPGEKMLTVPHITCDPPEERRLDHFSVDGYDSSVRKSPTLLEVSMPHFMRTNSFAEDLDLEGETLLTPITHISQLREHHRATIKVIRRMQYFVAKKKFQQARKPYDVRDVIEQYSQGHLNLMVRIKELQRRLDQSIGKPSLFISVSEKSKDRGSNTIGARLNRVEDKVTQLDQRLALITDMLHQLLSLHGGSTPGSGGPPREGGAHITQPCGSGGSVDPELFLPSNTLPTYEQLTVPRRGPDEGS

SMILES | outcome [1] | outcome [2] | outcome [3] | outcome [4] | potentiation [2] | activation [1] | potentiation [3]
CCOc1ccc(C(C#N)N2CCOCC2)cc1OC (stereo not given) | inactive | inactive | inactive | inactive | – | – | –
O=C(NC(=S)Nc1ccccn1)c1cc(-c2ccccc2)nc2ccccc12 | inactive | – | inactive | inactive | 18% (active) | – | –
COc1ccc(CCN2CC(C(=O)Nc3ccc4c(c3)OCO4)CC2=O)cc1OC (stereo not given) | – | – | – | inactive | 21% (active) | 156% (active) | 158% (active)
C=C1CCN(c2ccc(C(=O)NCc3ccc(C)cc3)cc2[N+](=O)[O-])CC1 | – | – | inactive | inactive | 19.5% (active) | 164% (active) | –
CSc1nc(-c2ccccc2)[nH]c(=S)c1C(C)=O | – | – | – | inactive | 138% (active) | 520% (active) | 474% (active)
O=C(O)c1ccc2c(c1)C(=O)N(c1ccc(Cl)cn1)C2=O | inactive | inactive | inactive | inactive | – | – | –
Nc1ccccc1OCCOCCOc1ccccc1N | inactive | inactive | inactive | inactive | – | – | –
Cc1cc(C)n(-c2nc3ccccc3nc2N2CCN(C(=O)c3ccc(Cl)cc3)CC2)n1 | inactive | inactive | inactive | inactive | – | – | –
CCSc1nnc(NC(=O)[C@H](C)NC(=O)c2ccccc2Cl)s1 | inactive | inactive | inactive | inactive | – | – | –
CCOC(=O)/C(C)=N/NC(=O)c1cccc([N+](=O)[O-])c1 | – | – | – | inactive | 49% (active) | 170% (active) | 206% (active)
C/C(N)=C(/C#N)C(=O)CSc1nc2ccccc2c(=O)n1Cc1ccc(F)cc1 | – | – | – | inactive | 48.5% (active) | 178% (active) | 194% (active)
O=C(COc1ccc(Cl)cc1)NNC(=O)C(=O)NC1CCCCC1 | inactive | inactive | – | inactive | – | – | 158% (active)
COc1ccc(CCNC(=O)c2c(C)nc3ccccn23)cc1 | inactive | inactive | inactive | inactive | – | – | –
O=C(NC(=S)N1CCN(Cc2ccc3c(c2)OCO3)CC1)c1ccc(Cl)cc1 | – | – | – | inactive | 86% (active) | 260% (active) | 298% (active)
OCCCCNCc1ccc(OCc2ccc(Cl)cc2Cl)cc1 | inactive | – | inactive | inactive | 23.5% (active) | – | –
Cc1ccc(OCC(=O)NCCCNC(=O)c2ccncc2)cc1C | inactive | inactive | inactive | inactive | – | – | –
COc1cc(Br)cc(C=Nc2cccc(C(F)(F)F)c2)c1O | inactive | inactive | inactive | inactive | – | – | –
CCC1(c2ccccc2)NC(=O)N(CC(=O)Nc2ccccc2C(=O)N2CCCCC2)C1=O (stereo not given) | inactive | inactive | inactive | inactive | – | – | –
COc1ccccc1C(=O)NNC(=O)C(=O)Nc1cccc(Cl)c1C | – | – | – | inactive | 206% (active) | 612% (active) | 580% (active)
Cc1ccc(S(=O)(=O)Nc2cc(C(F)(F)F)ccc2N2CCOCC2)c(C)c1 | inactive | inactive | inactive | inactive | – | – | –

SMILES | outcome [1] | outcome [2] | outcome [3] | outcome [4] | potentiation [2] | activation [1] | potentiation [3]
COc1ccc(-c2nnc(Nc3nc4c(OC)cccc4s3)o2)cc1 | – | – | – | inactive | 164% (active) | 468% (active) | 392% (active)
CCn1c(SCC(=O)NC(=O)NCc2ccco2)nc2sc(C)c(C)c2c1=O | – | – | – | inactive | 40.5% (active) | 184% (active) | 173% (active)
CCOC(=O)c1c(NC(=S)NCCc2ccccc2)sc2c1CC(C(C)C)OC2 (stereo not given) | inactive | – | – | inactive | 32% (active) | – | 146% (active)
Cc1c(N2C(=O)/C(=C\c3ccccc3O)SC2=S)c(=O)n(-c2ccccc2)n1C | – | – | – | inactive | 200% (active) | 398% (active) | 392% (active)
CCN(Cc1cc2cc(OC)ccc2[nH]c1=O)C(=O)c1ccncc1 | inactive | inactive | inactive | inactive | – | – | –
O=C(CSc1nnnn1-c1ccc(F)cc1)Nc1ccc(N2CCOCC2)c(Cl)c1 | inactive | inactive | inactive | inactive | – | – | –
COC(=O)C1=NN(C(=O)c2ccc(Cl)cc2)C(O)(c2ccccc2)C1 (stereo not given) | – | – | – | inactive | 150% (active) | 426% (active) | 392% (active)
Cc1ccc(C2c3c(-c4ccccc4O)n[nH]c3C(=O)N2Cc2ccncc2)cc1 (stereo not given) | inactive | inactive | inactive | inactive | – | – | –
CN(C)C(=S)NC(=O)c1cccc(Cl)c1 | inactive | – | – | inactive | 19% (active) | – | 142% (active)
COc1cccc2sc(N(CCCN(C)C)C(=O)c3ccc(S(=O)(=O)N4CCCc5ccccc54)cc3)nc12 | inactive | inactive | inactive | inactive | – | – | –
O=C(N/N=C/c1ccc(Sc2ccccn2)o1)c1cc2ccccc2cc1O | – | – | – | inactive | 70% (active) | 213% (active) | 277% (active)
N#C/C(=C/c1cn(-c2ccccc2)nc1-c1cccc(S(=O)(=O)N2CCOCC2)c1)C(=O)NCc1ccco1 | inactive | inactive | inactive | inactive | – | – | –
CCCc1c(C)[nH]c2ccc(NC(C)=O)cc2c1=O | inactive | inactive | inactive | inactive | – | – | –
Cc1nn(-c2ccccc2)c(Cl)c1/C=C1\SC(=S)NC1=O | – | – | – | inactive | 295% (active) | 614% (active) | 704% (active)
Cc1cccc(C(=O)NC(=S)N2CCc3ccccc3C2)c1 | – | – | – | inactive | 99% (active) | 197% (active) | 256% (active)
O=S(=O)(NC(=S)NC1CCCCC1)c1ccc(Br)cc1 | – | – | – | inactive | 52% (active) | 200% (active) | 190% (active)
Oc1c(N=Nc2ccccn2)ccc2ccccc12 | – | – | – | inactive | 91.5% (active) | 182% (active) | 168% (active)
CCOC(=O)c1c(NC(=S)NCC2CCCO2)sc(C)c1C (stereo not given) | inactive | inactive | inactive | inactive | – | – | –
COC(=O)c1ccc(/C=C/c2ccc3cccc(OC)c3n2)cc1 | inactive | inactive | inactive | inactive | – | – | –
O=C(O)CCCN1C(=O)C2C3c4ccccc4C(c4ccccc43)[C@@H]2C1=O (stereo not given in full) | inactive | inactive | inactive | inactive | – | – | –

SMILES | outcome [1] | outcome [2] | outcome [3] | outcome [4] | potentiation [2] | activation [1] | potentiation [3]
CN(C(=O)c1cc(COc2c(F)cccc2F)on1)C1CCOC1 (stereo not given) | inactive | inactive | inactive | inactive | – | – | –
CC1CCN(C(=S)NC(=O)c2ccccc2)CC1 | inactive | inactive | – | inactive | – | – | 150% (active)
CCOC(=O)c1c(NS(=O)(=O)c2cccc(OC)c2)sc2c1CCC2 | inactive | – | inactive | inactive | 59% (active) | – | –
CCOCCc1c(O)nc(SC)[nH]c1=O | inactive | inactive | inactive | inactive | – | – | –
COc1ccc(C(=O)O/N=C(\N)Cc2ccc(Cl)cc2)cc1OC | inactive | inactive | inactive | inactive | – | – | –
Cc1noc(C)c1CSc1ncnc2sc(C)c(C)c12 | inactive | inactive | inactive | inactive | – | – | –
O=C(c1ccccc1NS(=O)(=O)c1ccc(Br)cc1)N1CCOCC1 | – | – | – | inactive | 112% (active) | 306% (active) | 326% (active)
CCCCCNC(=O)Cn1c(=O)c2c(ncn2CC(C)C)n(Cc2ccccc2)c1=O | inactive | inactive | inactive | inactive | – | – | –
COc1ccc(NC(=O)Cc2nnc(SCC(=O)c3ccc(F)cc3)n2C)cc1 | inactive | inactive | inactive | inactive | – | – | –
O=C(O)C1C2CCC(O2)C1C(=O)NCCC1=CCCCC1 (stereo not given) | inactive | inactive | inactive | inactive | – | – | –
O=c1[nH]cc(S(=O)(=O)c2ccccc2)[nH]1 | inactive | inactive | inactive | inactive | – | – | –
O=c1c2cc(Cl)cc(Cl)c2nc2n1CCC2 | inactive | inactive | inactive | inactive | – | – | –
COC(=O)c1sccc1NC(=O)CSc1ccccc1NS(=O)(=O)c1ccc(Cl)cc1 | inactive | – | inactive | inactive | 17.5% (active) | – | –
N#CC1=C(Nc2ccccc2)SC=C(c2ccc(Br)cc2)N=C1N1CCOCC1 | inactive | inactive | inactive | inactive | – | – | –
CS(=O)(=O)N1CCN(Cc2ccc(C(F)(F)F)cc2)CC1 | inactive | inactive | inactive | inactive | – | – | –
Fc1ccc2nc(Nc3nc4c(F)cc(F)cc4s3)sc2c1 | – | – | – | inactive | 74% (active) | 165% (active) | 210% (active)
CC1=NN(C(=O)c2csc(C)c2C)C(O)(C(F)(F)F)C1 (stereo not given) | inactive | inactive | inactive | inactive | – | – | –
O=C(CC1C(=O)NCCN1Cc1cccc(F)c1)NCCCN1CCCC1=O (stereo not given) | inactive | inactive | inactive | inactive | – | – | –
CCc1ccc(OCC(=O)Nc2ccc(S(=O)(=O)N3CCOCC3)cc2)cc1 | inactive | inactive | inactive | inactive | – | – | –
C/C(=N\NC(=O)C(C)Sc1ccccc1)c1ccc([N+](=O)[O-])cc1 (stereo not given) | inactive | inactive | inactive | inactive | – | – | –

— PubChem BioAssay
